# Results reported in ChEMBL document CHEMBL4325889, “Natural products hybrids: 3,5,4'-Trimethoxystilbene-5,6,7-trimethoxyflavone chimeric analogs as potential cytotoxic agents against diverse human cancer cells” (Eur J Med Chem, 2019).
# Calls of active or inactive are those of the source. The rule behind the calls is not given here.
# Experiments:
# HeLa [1] = assay: Induction of apoptosis in human HeLa cells assessed as late apoptotic cells after 48 hrs by Annexin V-FITC/propidium iodide staining based flow cytometry (reference value: 3.6%); assay type: functional
# Summary of the method: (§1)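 HeLa human cervical cancer cells treated with increasing concentrations or for increasing incubation times. Cells stained with annexin V-FITC and propidium iodide and analysed by FACS. Gating: early apoptotic = annexin+/PI−, late apoptotic = annexin+/PI+.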
# HeLa [2] = assay: Induction of apoptosis in human HeLa cells assessed as live cells at 2.5 uM by Annexin V-FITC/propidium iodide staining based flow cytometry (reference value: 85.2%); assay type: functional; summary of the method: as §1
# HeLa [3] = assay: Induction of morphological changes in human HeLa cells assessed as nuclear fragmentation at 10 uM after 48 hrs by DAPI staining based fluorescence microscopic method; assay type: functional, cell-based
# Summary of the method: (§2)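 HeLa cells exposed to 10 µM for 48 h, then stained with DAPI. Nuclear shape, size and density (bright condensed, fragmented chromatin, apoptotic bodies) examined by fluorescence microscopy under 358 nm excitation, against untreated control cells.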
# HeLa [4] = assay: Cell cycle arrest in human HeLa cells assessed as accumulation at sub-G1 phase after 48 hrs by propidium iodide staining based flow cytometry (reference value: 4.43%); assay type: functional
# HeLa [5] = assay: Induction of apoptosis in human HeLa cells assessed as live cells after 24 hrs by Annexin V-FITC/propidium iodide staining based flow cytometry (reference value: 92.9%); assay type: functional; summary of the method: as §1
# HeLa [6] = assay: Induction of morphological changes in human HeLa cells assessed as chromatin condensation at 10 uM after 48 hrs by DAPI staining based fluorescence microscopic method; assay type: functional, cell-based; summary of the method: as §2
# HeLa [7] = assay: Induction of apoptosis in human HeLa cells assessed as necrotic cells at 10 uM by Annexin V-FITC/propidium iodide staining based flow cytometry (reference value: 2.2%); assay type: functional; summary of the method: as §1
# HeLa [8] = assay: Induction of apoptosis in human HeLa cells assessed as late apoptotic cells after 12 hrs by Annexin V-FITC/propidium iodide staining based flow cytometry (reference value: 3.6%); assay type: functional; summary of the method: as §1
# HeLa [9] = assay: Induction of apoptosis in human HeLa cells assessed as early apoptotic cells at 5 uM by Annexin V-FITC/propidium iodide staining based flow cytometry (reference value: 5.7%); assay type: functional; summary of the method: as §1
# HeLa [10] = assay: Induction of apoptosis in human HeLa cells assessed as live cells at 5 uM by Annexin V-FITC/propidium iodide staining based flow cytometry (reference value: 85.2%); assay type: functional; summary of the method: as §1
# HeLa [11] = assay: Induction of apoptosis in human HeLa cells assessed as live cells after 12 hrs by Annexin V-FITC/propidium iodide staining based flow cytometry (reference value: 92.9%); assay type: functional; summary of the method: as §1
# HeLa [12] = assay: Induction of morphological changes in human HeLa cells assessed as apoptotic body formation at 10 uM after 48 hrs by DAPI staining based fluorescence microscopic method; assay type: functional, cell-based; summary of the method: as §2
# HeLa [13] = assay: Induction of apoptosis in human HeLa cells assessed as necrotic cells at 2.5 uM by Annexin V-FITC/propidium iodide staining based flow cytometry (reference value: 2.2%); assay type: functional; summary of the method: as §1
# HeLa [14] = assay: Cell cycle arrest in human HeLa cells assessed as accumulation at sub-G1 phase up to 10 uM by propidium iodide staining based flow cytometry (reference value: 6.24%); assay type: functional
# HeLa [15] = assay: Induction of apoptosis in human HeLa cells assessed as live cells at 10 uM by Annexin V-FITC/propidium iodide staining based flow cytometry (reference value: 85.2%); assay type: functional; summary of the method: as §1
# HeLa [16] = assay: Induction of apoptosis in human HeLa cells assessed as necrotic cells after 48 hrs by Annexin V-FITC/propidium iodide staining based flow cytometry (reference value: 0.9%); assay type: functional; summary of the method: as §1
# HeLa [17] = assay: Induction of apoptosis in human HeLa cells assessed as late apoptotic cells at 10 uM by Annexin V-FITC/propidium iodide staining based flow cytometry (reference value: 6.9%); assay type: functional; summary of the method: as §1
# HeLa [18] = assay: Induction of apoptosis in human HeLa cells assessed as live cells after 48 hrs by Annexin V-FITC/propidium iodide staining based flow cytometry (reference value: 92.9%); assay type: functional; summary of the method: as §1
smiles,measurement,setting,value
COc1cc(NC(=O)c2cccc(-c3cc(=O)c4c(OC)c(OC)c(OC)cc4o3)c2)cc(OC)c1OC,Activity,HeLa [1],39.1%
same,Activity,HeLa [2],79%
same,Activity,HeLa [3],Active
same,Activity,HeLa [4],26.61%
same,Activity,HeLa [5],80.3%
same,Activity,HeLa [6],Active
same,Activity,HeLa [7],12.6%
same,Activity,HeLa [8],5.5%
same,Activity,HeLa [9],21.1%
same,Activity,HeLa [10],59.4%
same,Activity,HeLa [11],89.3%
same,Activity,HeLa [12],Active
same,Activity,HeLa [13],2.4%
same,Activity,HeLa [14],19.14%
same,Activity,HeLa [15],43.7%
same,Activity,HeLa [16],3.7%
same,Activity,HeLa [17],21.2%
same,Activity,HeLa [18],33.2%
